Consider 14 compounds from article PMC4207553 (Journal of Medicinal Chemistry, 2014).

Data set [1] in a line: Microsomal stability, mouse microsomes. In kind it is in vitro ADME. Particulars: % remaining at 1 h.
Data set [2] deals with P. falciparum Dd2. In words: P. falciparum asexual blood-stage growth inhibition. In kind it is cell-based. As to conditions: relative to compound 2.
Data set [3] can be described thus: Metabolite identification study in mouse liver microsomes. In kind it is in vitro ADME. As to conditions: via N-demethylation at R1, hydroxylation, and combined events. (Microsomes from liver hold many membrane-bound enzymes, among them those of drug oxidation.)
The target in data set [4] is hERG (Homo sapiens, UniProt Q12809). Description: hERG binding assay, [3H]astemizole displacement. Particulars: 10 μM, assay run by Ricera under identical conditions. A digest of the protocol:
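Single-point radioligand displacement at 10 μM of test compound. The result is expressed as percent displacement relative to control. The run was made at a second contract laboratory under conditions identical to the first laboratory's assay.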
(In general: hERG is a cardiac potassium channel; its block is linked to QT prolongation.)

Marks after values point to notes of the source that are not given here.

Sequence of hERG (Q12809 whole entry): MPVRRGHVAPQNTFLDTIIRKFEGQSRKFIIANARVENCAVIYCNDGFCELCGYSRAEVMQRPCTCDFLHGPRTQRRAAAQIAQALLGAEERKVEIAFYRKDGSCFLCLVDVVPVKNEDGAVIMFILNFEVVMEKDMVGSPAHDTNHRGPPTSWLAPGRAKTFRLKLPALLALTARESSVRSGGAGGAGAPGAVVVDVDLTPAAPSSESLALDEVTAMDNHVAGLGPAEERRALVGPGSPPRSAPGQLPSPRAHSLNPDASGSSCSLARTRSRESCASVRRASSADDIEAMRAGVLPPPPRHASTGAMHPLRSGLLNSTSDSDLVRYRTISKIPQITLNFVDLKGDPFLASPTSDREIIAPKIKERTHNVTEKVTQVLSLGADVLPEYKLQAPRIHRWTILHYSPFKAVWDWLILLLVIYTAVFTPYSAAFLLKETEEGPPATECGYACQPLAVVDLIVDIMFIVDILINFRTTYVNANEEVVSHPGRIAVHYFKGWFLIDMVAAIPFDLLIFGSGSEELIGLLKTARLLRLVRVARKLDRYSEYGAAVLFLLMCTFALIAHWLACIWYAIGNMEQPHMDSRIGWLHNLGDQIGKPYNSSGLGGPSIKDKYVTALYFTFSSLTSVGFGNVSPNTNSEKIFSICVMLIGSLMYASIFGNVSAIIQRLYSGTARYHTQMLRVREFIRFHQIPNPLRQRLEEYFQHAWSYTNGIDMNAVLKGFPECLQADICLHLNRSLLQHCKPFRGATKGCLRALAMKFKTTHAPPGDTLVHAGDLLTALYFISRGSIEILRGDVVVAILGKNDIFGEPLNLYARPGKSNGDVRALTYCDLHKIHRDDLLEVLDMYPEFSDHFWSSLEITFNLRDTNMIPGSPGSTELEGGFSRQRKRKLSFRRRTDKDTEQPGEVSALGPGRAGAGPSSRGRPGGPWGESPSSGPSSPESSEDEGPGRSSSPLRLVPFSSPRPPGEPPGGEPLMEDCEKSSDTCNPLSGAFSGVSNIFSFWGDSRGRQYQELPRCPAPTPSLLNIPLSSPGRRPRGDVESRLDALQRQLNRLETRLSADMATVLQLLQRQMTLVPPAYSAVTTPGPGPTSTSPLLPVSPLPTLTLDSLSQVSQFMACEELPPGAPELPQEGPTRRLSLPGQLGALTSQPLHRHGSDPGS

Turning to `CCN(CC)C[C@H](C)N1C[C@@H](C)[C@H](CN(C)S(=O)(=O)c2ccc(F)cc2)OCCCC[C@H](C)Oc2ncccc2C1=O` [Compound 23], in data set [1], the “Microsome Stability” value is less than 5% remaining.
The same measure, in the same setting: in the case of `Cc1noc(C)c1NC(=O)Nc1ccc2c(c1)C(=O)N([C@@H](C)CNCC(F)(F)F)C[C@@H](C)[C@H](CN(C)S(=O)(=O)c1ccc(F)cc1)OCCCC[C@H](C)O2` [Compound 12] it was less than 5 % remaining; in that of `CNC[C@H](C)N1C[C@@H](C)[C@H](CN(C)S(=O)(=O)c2ccc(F)cc2)OCCCCOc2ccc(NC(=O)Nc3c(C)noc3C)cc2C1=O` [Compound 35], 65 % remaining.
On the same count and under the same terms, for `Cc1noc(C)c1NC(=O)Nc1ccc2c(c1)C(=O)N([C@@H](C)CN1CCOCC1)C[C@@H](C)[C@H](CN(C)S(=O)(=O)c1ccc(F)cc1)OCCCC[C@H](C)O2` [Compound 13] the value was less than 5 % remaining.
Turning to `C[C@@H]1CN([C@@H](C)CN(C)C)C(=O)c2cc(NC(=O)NC3COC3)ccc2O[C@@H](C)CCCCO[C@H]1CN(C)S(=O)(=O)c1ccc(F)cc1` [Compound 4], the “Microsome Stability” value in data set [1] is reported as 8 % remaining. For the same compound, in data set [2], the “fold less potent than 2 (Dd2 GI50)” value is “approximately 60 fold”.
Consider `Cc1noc(C)c1NC(=O)Nc1ccc2c(c1)C(=O)N([C@@H](C)CN(C)C)C[C@@H](C)[C@H](CN(C)S(=O)(=O)c1ccc(F)cc1)OCCCCO2` [Compound 36], for which the “Microsome Stability” value in data set [1] was 15 % remaining.
On to `C[C@@H]1CN([C@@H](C)CN(C)C)C(=O)c2cccnc2O[C@@H](C)CCCCO[C@H]1CN(C)S(=O)(=O)c1ccc(F)cc1` [Compound 22], for which the “Microsome Stability” value in data set [1] is listed as less than 5% remaining.
For the compound `Cc1noc(C)c1NC(=O)Nc1ccc2c(c1)C(=O)N([C@@H](C)CN(C)C)C[C@@H](C)[C@H](CN(C)S(=O)(=O)c1ccc(F)cc1)OCCCC[C@H](C)O2` [Compound 5], the “Microsome Stability” value in data set [1] is 8 % remaining. Besides, the “metabolism in mouse liver microsomes” value in data set [3] is “extensively metabolized”.
As for `Cc1noc(C)c1NC(=O)Nc1ccc2c(c1)C(=O)N([C@@H](C)C[N+](C)(C)[O-])C[C@@H](C)[C@H](CN(C)S(=O)(=O)c1ccc(F)cc1)OCCCC[C@H](C)O2` [Compound 10], the “Microsome Stability” value in data set [1] is 35 % remaining.
Turning to `CNC[C@H](C)N1C[C@@H](C)[C@H](CN(C)S(=O)(=O)c2ccc(F)cc2)OCCCC[C@H](C)Oc2ccc(NC(=O)Nc3c(C)noc3C)cc2C1=O` [Compound 6], the “Microsome Stability” value in data set [1] is 51 % remaining. Also, the “metabolism in mouse liver microsomes” value in data set [3] is “extensively metabolized”.
Regarding `Cc1noc(C)c1NC(=O)Nc1ccc2c(c1)C(=O)N([C@@H](C)CNCC(C)(C)C)C[C@@H](C)[C@H](CN(C)S(=O)(=O)c1ccc(F)cc1)OCCCC[C@H](C)O2` [Compound 11], in data set [1], the “Microsome Stability” value is given as 5 % remaining.
In the case of `C[C@@H]1CN([C@@H](C)CN(C)C)C(=O)c2cc(NC(=O)Nc3ccccc3)ccc2O[C@@H](C)CCCCO[C@H]1CN(C)S(=O)(=O)c1ccc(F)cc1` [Compound 2], the “hERG, % displacement control” value in data set [4] is 95^b %.
For the compound `CCN(CC)C[C@H](C)N1C[C@@H](C)[C@H](CN(C)S(=O)(=O)c2ccc(F)cc2)OCCCC[C@H](C)Oc2ccc(NC(=O)Nc3c(C)noc3C)cc2C1=O` [Compound 9], the “Microsome Stability” value in data set [1] stood at 5 % remaining.
On the same count and under the same terms, for `C[C@@H]1CN([C@@H](C)CN(C)C)C(=O)c2cc(NC(=O)Nc3ccc(F)cc3)ccc2O[C@@H](C)CCCCO[C@H]1CN(C)S(=O)(=O)c1ccc(F)cc1` [Compound 3] the value was less than 5 % remaining.
